Series [1] has as its target Ribosomal protein S6 kinase beta-1 (Homo sapiens, UniProt P23443). Put plainly: Inhibition of human S6K1 using KKRNRTLTK peptide substrate by radiometric assay.
A short description of series [2]: Half life in Sprague-Dawley rat at 1 mg/kg, iv measured upto 8 hrs by LC/MS/MS analysis. Type of series: ADME, organism-based. The note with it: in vivo. Put shortly: (§1)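 Sprague Dawley rats were dosed with compound in a generic formulation at 1 mg mL-1, either 1 mg kg-1 iv into the femoral vein or 2 mg kg-1 by oral gavage. Blood was drawn at 5, 15, 30 min and 1, 2, 4, 6, 8 h into EDTA, and plasma was obtained by centrifugation. Plasma was precipitated with acetonitrile containing internal standard, then analysed by C18 LC-MS/MS (positive MRM) against internal-standard peak areas. Data were fitted with an IV bolus model.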

The nature of series [3]: Volume of distribution in Sprague-Dawley rat at 1 mg/kg, iv measured upto 8 hrs by LC/MS/MS analysis. Type of series: ADME, organism-based. As to conditions: in vivo. An outline of the steps:
as §1

Series [4] is described as follows: Clearance in Sprague-Dawley rat at 1 mg/kg, iv measured upto 8 hrs by LC/MS/MS analysis. The note with it: in vivo. Type of series: ADME, organism-based. Put shortly: as §1
Series [5] can be described thus: AUC in Sprague-Dawley rat at 1 mg/kg, iv measured upto 8 hrs by LC/MS/MS analysis. Type of series: ADME, organism-based. As to conditions: in vivo. Details: route intravenous, dose 1 mg/kg, time <=8. An outline of the steps:
as §1

Series [6] is described as follows: Cmax in Sprague-Dawley rat at 2 mg/kg, po measured upto 8 hrs by LC/MS/MS analysis. The class given is ADME, organism-based. More on the design: route oral, dose 2 mg/kg, time <=8. The note with it: in vivo. Put shortly:
as §1

Series [7] can be described thus: Oral bioavailability in Sprague-Dawley rat at 2 mg/kg measured upto 8 hrs by LC/MS/MS analysis. The class given is ADME, organism-based. As to conditions: in vivo. Put shortly:
as §1

A short description of series [8]: Metabolic stability in human liver microsomes assessed as half life. Type of series: ADME, Microsome. An outline of the steps: (§2)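 Half-life in human or rat liver microsomes, reported as the mean of three experiments with errors within 30% of the mean.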
Series [9] is described as follows: Metabolic stability in rat liver microsomes assessed as half life. The class given is ADME, Microsome. An outline of the steps:
as §2

For series [10], the target named is T1, CYP1A2 (Homo sapiens, UniProt P05177).
T1 sequence (P05177 whole entry): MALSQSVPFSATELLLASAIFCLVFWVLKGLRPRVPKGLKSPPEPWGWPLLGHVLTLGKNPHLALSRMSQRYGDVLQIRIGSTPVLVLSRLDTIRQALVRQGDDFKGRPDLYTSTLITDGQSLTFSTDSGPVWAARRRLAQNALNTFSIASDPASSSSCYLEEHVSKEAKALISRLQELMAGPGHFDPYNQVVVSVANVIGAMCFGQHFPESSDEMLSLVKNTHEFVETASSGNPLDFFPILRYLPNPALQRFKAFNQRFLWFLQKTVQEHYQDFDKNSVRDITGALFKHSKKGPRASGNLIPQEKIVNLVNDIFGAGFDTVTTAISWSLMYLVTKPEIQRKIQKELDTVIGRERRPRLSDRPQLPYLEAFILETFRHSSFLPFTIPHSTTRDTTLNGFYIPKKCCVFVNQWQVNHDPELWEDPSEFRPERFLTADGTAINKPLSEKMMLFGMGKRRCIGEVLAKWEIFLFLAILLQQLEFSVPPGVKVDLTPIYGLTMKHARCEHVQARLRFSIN
The experiment in a line: Inhibition of human CYP1A2 using phenacetin as substrate at 10 uM by cocktail inhibition assay. The class given is ADME. The note with it: probe phenacetin. Put shortly:
(§3)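 Cocktail P450 assay measuring marker metabolism with and without 10 µM test compound: CYP1A2 phenacetin […] to acetaminophen, CYP2C9 tolbutamide to hydroxytolbutamide, CYP2D6 bufuralol to […], CYP3A4 midazolam to 1'-hydroxymidazolam. Each substrate was at about its Km. Isoform-specific inhibitors were run as system controls. Values are means of three experiments, with errors within 30% of the mean.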

In series [11] the target is CYP2C9 (Homo sapiens, UniProt P11712). Put plainly: Inhibition of human CYP2C9 using tolubutamide as substrate at 10 uM by cocktail inhibition assay. The note with it: probe tolubutamide. The class given is ADME. An outline of the steps: as §3
Chain of CYP2C9 (P11712 whole entry): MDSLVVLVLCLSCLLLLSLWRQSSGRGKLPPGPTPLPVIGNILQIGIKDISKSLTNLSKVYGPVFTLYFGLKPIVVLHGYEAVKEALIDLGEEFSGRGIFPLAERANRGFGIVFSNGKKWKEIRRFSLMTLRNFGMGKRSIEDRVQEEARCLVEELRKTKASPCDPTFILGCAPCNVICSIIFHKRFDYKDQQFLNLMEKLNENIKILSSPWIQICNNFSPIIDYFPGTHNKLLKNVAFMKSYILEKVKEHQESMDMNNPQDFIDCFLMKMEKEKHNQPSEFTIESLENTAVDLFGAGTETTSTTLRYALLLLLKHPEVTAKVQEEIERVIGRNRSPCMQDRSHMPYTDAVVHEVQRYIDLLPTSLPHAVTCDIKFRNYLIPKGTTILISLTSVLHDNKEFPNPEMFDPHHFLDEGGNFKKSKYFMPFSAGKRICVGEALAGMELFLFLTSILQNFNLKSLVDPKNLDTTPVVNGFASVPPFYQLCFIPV
Series [12] has as its target CYP2D6 (Homo sapiens, UniProt P10635). Put plainly: Inhibition of human CYP2D6 using bufuralol as substrate at 10 uM by cocktail inhibition assay. The class given is ADME. As to conditions: probe bufuralol. An outline of the steps: as §3
The target in series [13] is CYP3A4 (Homo sapiens, UniProt P08684). The experiment in a line: Inhibition of human CYP3A4 using midazolam as substrate at 10 uM by cocktail inhibition assay. The note with it: probe midazolam. Type of series: ADME. An outline of the steps: as §3
Chain of CYP3A4 (P08684 whole entry): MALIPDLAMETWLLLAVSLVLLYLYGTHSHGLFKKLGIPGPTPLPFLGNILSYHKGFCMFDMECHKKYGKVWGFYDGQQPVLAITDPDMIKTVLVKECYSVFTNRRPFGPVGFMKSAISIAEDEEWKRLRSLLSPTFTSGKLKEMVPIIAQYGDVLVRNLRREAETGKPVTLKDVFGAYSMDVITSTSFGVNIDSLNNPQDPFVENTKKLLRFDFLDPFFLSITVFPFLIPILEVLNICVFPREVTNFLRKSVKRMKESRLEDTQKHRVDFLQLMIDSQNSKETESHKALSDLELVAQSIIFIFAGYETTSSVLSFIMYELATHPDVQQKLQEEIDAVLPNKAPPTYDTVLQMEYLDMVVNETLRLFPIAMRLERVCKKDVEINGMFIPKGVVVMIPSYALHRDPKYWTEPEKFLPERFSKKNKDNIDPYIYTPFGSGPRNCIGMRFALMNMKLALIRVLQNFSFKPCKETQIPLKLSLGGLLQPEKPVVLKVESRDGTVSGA

Chain of Ribosomal protein S6 kinase beta-1 (P23443 whole entry): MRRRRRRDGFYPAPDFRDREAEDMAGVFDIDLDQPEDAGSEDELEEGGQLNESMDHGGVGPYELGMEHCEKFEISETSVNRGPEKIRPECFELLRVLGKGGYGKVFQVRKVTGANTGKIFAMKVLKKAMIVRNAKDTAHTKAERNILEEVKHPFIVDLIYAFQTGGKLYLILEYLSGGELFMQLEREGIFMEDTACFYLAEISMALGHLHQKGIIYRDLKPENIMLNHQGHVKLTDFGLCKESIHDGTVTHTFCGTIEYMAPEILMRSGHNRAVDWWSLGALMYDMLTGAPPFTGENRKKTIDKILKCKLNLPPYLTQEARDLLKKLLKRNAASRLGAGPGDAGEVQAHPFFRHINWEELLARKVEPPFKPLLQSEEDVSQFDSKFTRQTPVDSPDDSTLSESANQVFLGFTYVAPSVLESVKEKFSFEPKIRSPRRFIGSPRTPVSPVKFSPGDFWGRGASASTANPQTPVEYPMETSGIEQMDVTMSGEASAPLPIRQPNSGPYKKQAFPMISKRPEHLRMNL
Chain of CYP2D6 (P10635 whole entry): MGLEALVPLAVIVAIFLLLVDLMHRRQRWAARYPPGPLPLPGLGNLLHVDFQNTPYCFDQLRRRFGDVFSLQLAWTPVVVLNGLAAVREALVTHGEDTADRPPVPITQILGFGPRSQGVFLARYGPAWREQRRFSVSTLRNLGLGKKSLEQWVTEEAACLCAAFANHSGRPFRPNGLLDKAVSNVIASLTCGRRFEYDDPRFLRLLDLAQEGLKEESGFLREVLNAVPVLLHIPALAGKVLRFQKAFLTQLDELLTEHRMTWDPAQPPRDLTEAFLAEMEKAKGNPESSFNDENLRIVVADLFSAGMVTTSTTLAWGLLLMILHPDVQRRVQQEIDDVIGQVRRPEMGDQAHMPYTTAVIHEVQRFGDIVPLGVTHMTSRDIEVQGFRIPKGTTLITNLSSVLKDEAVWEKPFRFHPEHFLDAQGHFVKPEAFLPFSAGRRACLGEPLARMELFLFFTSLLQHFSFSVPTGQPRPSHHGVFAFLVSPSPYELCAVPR

Take `O=C(Nc1ccc(-c2cn[nH]c2)cc1F)C1COc2ccccc2O1` (stereo not drawn): the IC50 in series [1] came out at 179 nM.
As for `COc1ccc2c(c1)CC(C(=O)Nc1cc(F)c(-c3cn[nH]c3)c(F)c1)CO2` (stereo not drawn), the half-life in [2] is 28.2 min; in series [8] it was 23 min; in series [9] it was 17 min. This compound also yielded a Vd in [3] of 0.7 L/kg. This compound had a clearance in [4] of 28 mL/min/kg. In series [1], this compound gave an IC50 of 56.7 nM. In addition, the AUC at 8 h in series [5] worked out at 1.6 µM·h. In series [6], the Cmax is 670 nM. The bioavailability in series [7] was found to be 25%. The inhibition at 10 µM amounted to 42% in series [10], 63% in series [11], 40% in series [12] and 38% in series [13].
In the case of `O=C(Nc1cc(F)c(-c2cn[nH]c2)c(F)c1)C1COc2ccccc2C1` (stereo not drawn), the Vd in series [3] amounted to 0.8 L/kg. Also, the AUC at 8 h in series [5] amounted to 1.5 µM·h. In series [6], this compound showed a Cmax of 600 nM. In addition, the bioavailability in series [7] was determined as 23%.

The term IC50 denotes the concentration needed to halve the response being measured. As usually defined, the half-life is the time in which the quantity being followed falls by half. For orientation: Vd means a proportionality between amount in the body and measured concentration, not a real space. Read a low Vd as little distribution into tissue. Usually clearance stands for the volume of plasma or blood freed of the substance per unit of time. A lower clearance goes with inefficient removal. By AUC is commonly meant concentration integrated over time. The low end stands for low exposure, the high end for high exposure. By Cmax is commonly meant the maximum level reached in the sampled fluid or tissue. Usually bioavailability stands for the share of a dose that reaches the circulation, judged against a reference dose that is usually intravenous. One may read the inhibition as the drop in the measured response relative to a control, in per cent. Higher therefore signals strong suppression.

For the origin of these results see ChEMBL document CHEMBL4715684, “Computer-aided discovery of phenylpyrazole based amides as potent S6K1 inhibitors” (RSC Med Chem, 2020).
